Data as given in ChEMBL document CHEMBL1134365, “Synthesis and Src kinase inhibitory activity of a series of 4-phenylamino-3-quinolinecarbonitriles” (J Med Chem, 2001).

Legend:
[1] = target: T1, Proto-oncogene tyrosine-protein kinase Src (Homo sapiens, UniProt P12931); assay: Inhibition of Src Kinase at 0.1 mM ATP
Outline: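 Compound is preincubated 10 min at 30 °C, then the reaction is started with ATP (100 μM final) and run 1 h at 30 °C. It is stopped with EDTA and read by ELISA for tyrosine phosphorylation. Compounds are run in duplicate; values are the mean of at least two determinations.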

[2] = target: T1, Proto-oncogene tyrosine-protein kinase Src; assay: Inhibition of Src Kinase at 1 mM ATP
Outline: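 Src ELISA kinase assay with Src (3 units/reaction) and cdc2 substrate peptide in Tris-HCl pH 7.5 buffer with MgCl₂, EGTA and vanadate. After a 10 min, 30 °C preincubation with compound, the reaction is started with ATP raised to 1 mM and run 1 h at 30 °C. It is stopped with EDTA and phosphotyrosine is detected by ELISA.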

[3] = target: T1, Proto-oncogene tyrosine-protein kinase Src; assay: Inhibition of Src Kinase at 5 mM ATP
Outline: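 Same Src ELISA format: enzyme at 3 units/reaction, cdc2 peptide substrate, Tris-HCl pH 7.5/MgCl₂/EGTA/Na₃VO₄ buffer, and 10 min compound preincubation at 30 °C. ATP is raised to 5 mM to start the reaction, which runs 1 h at 30 °C. It is quenched with EDTA and phosphorylation is read by ELISA.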

[4] = target: T1, Proto-oncogene tyrosine-protein kinase Src; assay: Inhibitory activity against human c-Src Kinase was measured using ELISA assay
Outline: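 Src (3 units/reaction) and cdc2 substrate peptide were preincubated with compound for 10 min at 30 °C in 50 mM Tris-HCl pH 7.5, 10 mM MgCl2, 0.1 mM EGTA and 0.5 mM Na3VO4. ATP was added to 100 μM final, the reaction ran 1 h at 30 °C, and EDTA stopped it. Phosphotyrosine was read by ELISA kit.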

[5] = target: T1, Proto-oncogene tyrosine-protein kinase Src; assay: Inhibition of Src Kinase at 1 uM

T1 sequence (P12931 2-536 limits assumed): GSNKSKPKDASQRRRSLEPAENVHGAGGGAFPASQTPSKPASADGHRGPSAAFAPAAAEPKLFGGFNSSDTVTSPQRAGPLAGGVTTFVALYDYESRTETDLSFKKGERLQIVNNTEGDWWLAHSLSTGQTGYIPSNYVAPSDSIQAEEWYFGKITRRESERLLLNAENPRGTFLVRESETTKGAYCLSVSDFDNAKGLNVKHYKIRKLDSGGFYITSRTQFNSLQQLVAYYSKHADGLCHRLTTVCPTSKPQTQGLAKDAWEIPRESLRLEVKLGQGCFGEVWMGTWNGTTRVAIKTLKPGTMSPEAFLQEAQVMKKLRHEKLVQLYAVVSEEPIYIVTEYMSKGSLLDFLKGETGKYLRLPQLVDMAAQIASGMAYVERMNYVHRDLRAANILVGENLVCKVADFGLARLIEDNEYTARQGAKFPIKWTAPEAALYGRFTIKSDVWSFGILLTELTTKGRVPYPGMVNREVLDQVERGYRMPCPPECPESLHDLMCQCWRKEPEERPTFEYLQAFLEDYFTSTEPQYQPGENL

Row | IC50 [4] [nM] | inhibition [5] [%] | Compound | also measured
1 | 30 |  | COc1cc2ncc(C#N)c(Nc3ccc(Cl)cc3Cl)c2cc1OC | IC50 [1]: 23 nM; IC50 [2]: 130 nM; IC50 [3]: 270 nM
2 | 40 |  | COc1cc2ncc(C#N)c(Nc3cc(Cl)ccc3Cl)c2cc1OC | 
3 | 1200 |  | COc1cccc2ncc(C#N)c(Nc3ccc(Cl)cc3Cl)c12 | 
4 | 90 |  | COc1cc2ncc(C#N)c(Nc3cccc(Cl)c3Cl)c2cc1OC | 
5 |  | 32 | COc1cc2ncc(C#N)c(N(C)c3ccc(Cl)cc3Cl)c2cc1OC | 
6 | 3.8 |  | COc1cc2c(Nc3ccc(Cl)cc3Cl)c(C#N)cnc2cc1OCCCN1CCOCC1 | 
7 | 200 |  | COc1ccc2c(Nc3ccc(Cl)cc3Cl)c(C#N)cnc2c1 | 
8 |  | < 20 | COc1cc2ncc(CO)c(Nc3ccc(Cl)cc3Cl)c2cc1OC | 
9 | 11 |  | CCOc1cc2ncc(C#N)c(Nc3ccc(Cl)cc3Cl)c2cc1OCC | 
10 |  | < 20 | N#Cc1cnc2ccccc2c1Nc1ccc(Cl)cc1Cl | 
11 |  | < 20 | CCOC(=O)c1cnc2cc(OC)c(OC)cc2c1Nc1ccc(Cl)cc1Cl | 
12 | 1100 |  | COc1cc2ncc(C#N)c(Nc3cc(Cl)cc(Cl)c3)c2cc1OC | 
13 | 53 |  | COc1cc2ncc(C#N)c(Nc3ccc(Cl)cc3F)c2cc1OC | 
14 | 19 |  | N#Cc1cnc2cc(OCCCN3CCOCC3)c(OCCCN3CCOCC3)cc2c1Nc1ccc(Cl)cc1Cl | 
15 | 320 |  | COc1ccc2ncc(C#N)c(Nc3ccc(Cl)cc3Cl)c2c1 | 
16 | 15 |  | COc1cc2ncc(C#N)c(Nc3ccc(Br)cc3Cl)c2cc1OC | 
17 | 160 |  | CCCCOc1cc2ncc(C#N)c(Nc3ccc(Cl)cc3Cl)c2cc1OCCCC | 
18 |  | 24 | COc1cc2ncc(C#N)c(NCc3ccc(Cl)cc3Cl)c2cc1OC | 
19 | 61 |  | COc1cc2ncc(C#N)c(Nc3c(Cl)cccc3Cl)c2cc1OC | 
20 | 10 |  | COc1cc2ncc(C#N)c(Nc3ccc(Cl)cc3Br)c2cc1OC | 

Row | IC50 [4] [nM] | inhibition [5] [%] | Compound | also measured
21 | 95 |  | COc1cc2ncc(C#N)c(Nc3ccccc3Cl)c2cc1OC | 
22 |  | 52 | COc1cc(OC)c2c(Nc3ccc(Cl)cc3Cl)c(C#N)cnc2c1 | 
23 |  | < 20 | COc1cccc2c(Nc3ccc(Cl)cc3Cl)c(C#N)cnc12 | 
24 | 220 |  | COc1cc2ncc(C#N)c(Nc3ccc(Cl)cc3Cl)c2cc1OCCCN1CCOCC1 | 
25 | 3.5 |  | COc1cc2c(Nc3ccc(Cl)cc3Cl)c(C#N)cnc2cc1OCCCN1CCC(O)CC1 | 
26 |  | < 20 | COc1cc2/c(=N/c3ccc(Cl)cc3Cl)c(C#N)cn(C)c2cc1OC | 
27 | 8.7 |  | COc1cc2c(Nc3ccc(Cl)cc3Cl)c(C#N)cnc2cc1OCCCN1CCN(C)CC1 | 
28 | 250 |  | COc1cc2ncnc(Nc3ccc(Cl)cc3Cl)c2cc1OC | 
29 |  | < 20 | COc1cc2ncc(C(N)=O)c(Nc3ccc(Cl)cc3Cl)c2cc1OC | 
30 | 84 |  | COc1cc2nccc(Nc3ccc(Cl)cc3Cl)c2cc1OC | 
31 | 2200 |  | COc1cc2ncc(C#N)c(Sc3ccc(Cl)cc3Cl)c2cc1OC | 
32 |  | < 20 | COc1cc2ncc(C#N)c(NC(=O)c3ccc(Cl)cc3Cl)c2cc1OC | 
33 | 57 |  | COc1cc2ncc(C#N)c(Nc3ccc(Cl)c(Cl)c3)c2cc1OC | 
34 |  | < 20 | COc1cc2ncc(C(=O)O)c(Nc3ccc(Cl)cc3Cl)c2cc1OC | 
35 | 53 |  | COc1cc2ncc(C#N)c(Nc3ccc(Cl)cc3)c2cc1OC | 
36 | 250 |  | COc1cc2ncc(C=O)c(Nc3ccc(Cl)cc3Cl)c2cc1OC | 
37 |  | 37 | COc1cc2ncc(C#N)c(Oc3ccc(Cl)cc3Cl)c2cc1OC | 
38 | 95 |  | COc1cc2ncc(C#N)c(Nc3ccc(I)cc3Cl)c2cc1OC | 
39 | 6.2 |  | COc1cc2ncc(C#N)c(Nc3ccc(Cl)cc3I)c2cc1OC | 
40 |  | < 20 | N#Cc1cnc2cc(O)c(O)cc2c1Nc1ccc(Cl)cc1Cl | 
